From ChEMBL document CHEMBL4619808, “Tailoring the Physicochemical Properties of Antimicrobial Peptides onto a Thiazole-Based γ-Peptide Foldamer” (J Med Chem, 2020)
Converted amounts (≈) assume the structure as drawn.

How the values were obtained:
[1] = system: Bacillus subtilis; experiment: Antimicrobial activity against Bacillus subtilis ATCC 6633 assessed as inhibition of microbial growth incubated for 24 hrs; type: functional; settings: ATCC 6633, 24 h
How it was run: (§1)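 Broth microdilution. Strains grown overnight on TSA at 37°C, suspended to 10⁸ CFU/mL in Tryptone-Sel, then diluted to 10⁶ CFU/mL in double-strength Mueller-Hinton broth. Two-fold serial dilutions in sterile water (pH 7.4–7.7) mixed 1:1 with inoculum. Incubation 24 h at 37°C. MIC is the lowest concentration inhibiting growth. Duplicate wells, three independent experiments.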

[2] = system: Staphylococcus aureus; experiment: Antimicrobial activity against Staphylococcus aureus ATCC 6538 assessed as inhibition of microbial growth incubated for 24 hrs; type: functional; settings: ATCC 6538, 24 h; how it was run: as §1
[3] = system: Enterococcus faecalis; experiment: Antimicrobial activity against Enterococcus faecalis ATCC 29121 assessed as inhibition of microbial growth incubated for 24 hrs; type: functional; settings: ATCC 29121, 24 h; how it was run: as §1
[4] = system: Escherichia coli; experiment: Antimicrobial activity against Escherichia coli ATCC 8739 assessed as inhibition of microbial growth incubated for 24 hrs; type: functional; settings: ATCC 8739, 24 h; how it was run: as §1
[5] = system: Pseudomonas aeruginosa; experiment: Antimicrobial activity against Pseudomonas aeruginosa ATCC 9027 assessed as inhibition of microbial growth incubated for 24 hrs; type: functional; settings: ATCC 9027, 24 h; how it was run: as §1
[6] = system: Candida albicans; experiment: Antimicrobial activity against Candida albicans ATCC 10231 assessed as inhibition of microbial growth incubated for 48 hrs; type: functional; settings: ATCC 10231, 48 h
How it was run: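 C. albicans grown 48 h on Sabouraud at 20–25°C, suspended to 10⁸ CFU/mL, then diluted to 10⁶ CFU/mL in double-strength Mueller-Hinton broth. Two-fold serial dilutions in water (pH 7.4–7.7) mixed 1:1 with inoculum. Incubation 48 h at 25°C. MIC is the lowest concentration inhibiting growth. Duplicate wells, three independent experiments.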

[7] = Hemolytic activity in human RBC assessed as induction of hemolysis incubated for 1 hr; type: cell-based, Erythrocyte; settings: red blood cells (erythrocytes), read-out: HD50
How it was run: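 Human RBCs washed in PBS and used at 5% packed cell volume, mixed 1:1 with two-fold serial dilutions in PBS (pH 7.4–7.7). Incubation 1 h at 37°C, then centrifugation at 1500g for 10 min at 5°C. Supernatant absorbance read at 490 nm against PBS (0%) and 1% SDS/Tris (100%) controls. HC50 from three independent experiments, double duplicate.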

[8] = system: Bacillus subtilis; experiment: Microbicidal activity against Bacillus subtilis ATCC 6633 assessed as inhibition of colony growth incubated for 24 hrs followed by replating and further incubated for 24 hrs; type: functional; settings: ATCC 6633, 24 h
[9] = system: Staphylococcus aureus; experiment: Microbicidal activity against Staphylococcus aureus ATCC 6538 assessed as inhibition of colony growth incubated for 24 hrs followed by replating and further incubated for 24 hrs; type: functional; settings: ATCC 6538, 24 h
[10] = system: Enterococcus faecalis; experiment: Microbicidal activity against Enterococcus faecalis ATCC 29121 assessed as inhibition of colony growth incubated for 24 hrs followed by replating and further incubated for 24 hrs; type: functional; settings: ATCC 29121, 24 h
[11] = system: Escherichia coli; experiment: Microbicidal activity against Escherichia coli ATCC 8739 assessed as inhibition of colony growth incubated for 24 hrs followed by replating and further incubated for 24 hrs; type: functional; settings: ATCC 8739, 24 h
[12] = system: Candida albicans; experiment: Microbicidal activity against Candida albicans ATCC 10231 assessed as inhibition of colony growth incubated for 48 hrs followed by replating and further incubated for 48 hrs; type: functional; settings: ATCC 10231, 48 h
[13] = system: Pseudomonas aeruginosa; experiment: Microbicidal activity against Pseudomonas aeruginosa ATCC 9027 assessed as inhibition of colony growth incubated for 24 hrs followed by replating and further incubated for 24 hrs; type: functional; settings: ATCC 9027, 24 h

Row | MIC [1] | MIC [2] | MIC [3] | MIC [4] | MIC [5] | MIC [6] | Structure (SMILES) | HC50 at 1 h [7] | MBC [8] | MBC [9] | MBC [10] | MBC [11] | MBC [12] | MBC [13]
1 | 0.5 µM | 3.1 µM | 3.1 µM | 23 µM | > 100 µM | 25 µM | CC(=O)N[C@@H](CCCNC(=N)N)c1nc(C)sc1C(=O)N[C@@H](C)c1nc(C)sc1C(=O)N[C@@H](C)c1nc(C)sc1C(=O)N[C@@H](CCCNC(=N)N)c1nc(C)sc1C(=O)N[C@@H](C)c1nc(C)sc1C(=O)N[C@@H](C)c1nc(C)sc1C(=O)N[C@@H](CCCNC(=N)N)c1nc(C)sc1C(=O)N[C@@H](C)c1nc(C)sc1C(=O)N[C@@H](C)c1nc(C)sc1C(=O)N[C@@H](CCCNC(=N)N)c1nc(C)sc1C(=O)N[C@@H](C)c1nc(C)sc1C(=O)N[C@@H](C)c1nc(C)sc1C(N)=O | 46 µM | 0.5 µM (≈ 1.21 µg/mL) | 8.3 µM (≈ 20.1 µg/mL) | 11.5 µM (≈ 27.8 µg/mL) | 30 µM (≈ 72.5 µg/mL) | 50 µM (≈ 121 µg/mL) | 
2 | 4.2 µM | 16.7 µM | 10.4 µM | 14.6 µM | 14.6 µM | 25 µM | CC(=O)N[C@@H](CCCCN)c1nc(C)sc1C(=O)N[C@@H](CC(C)C)c1nc(CCCCN)sc1C(=O)N[C@@H](C)c1nc(CC(C)C)sc1C(=O)N[C@@H](CCCCN)c1nc(C)sc1C(=O)N[C@@H](CC(C)C)c1nc(CCCCN)sc1C(=O)N[C@@H](C)c1nc(CC(C)C)sc1C(=O)N[C@@H](CCCCN)c1nc(C)sc1C(=O)N[C@@H](CC(C)C)c1nc(CCCCN)sc1C(=O)N[C@@H](C)c1nc(CC(C)C)sc1C(=O)N[C@@H](CCCCN)c1nc(C)sc1C(=O)N[C@@H](CC(C)C)c1nc(CCCCN)sc1C(=O)N[C@@H](C)c1nc(CC(C)C)sc1C(N)=O | > 100 µM | 6.2 µM (≈ 17.8 µg/mL) | 25 µM (≈ 71.8 µg/mL) | 12.5 µM (≈ 35.9 µg/mL) | 16.5 µM (≈ 47.4 µg/mL) | 25 µM (≈ 71.8 µg/mL) | 19 µM (≈ 54.6 µg/mL)
3 | > 150 µM | > 150 µM | > 150 µM | > 150 µM | > 150 µM | > 150 µM | CC(=O)N[C@@H](CCCCN)c1nc(C)sc1C(=O)N[C@@H](C)c1nc(CCCCN)sc1C(=O)N[C@@H](C)c1nc(C)sc1C(N)=O | > 100 µM | > 150 µM | > 150 µM | > 150 µM | > 150 µM | > 150 µM | > 150 µM
4 | 30 µM | > 150 µM | > 150 µM | > 150 µM | > 150 µM | 62.5 µM | CC(=O)N[C@@H](CCCCN)c1nc(C)sc1C(=O)N[C@@H](C)c1nc(CCCCN)sc1C(=O)N[C@@H](C)c1nc(C)sc1C(=O)N[C@@H](CCCCN)c1nc(C)sc1C(=O)N[C@@H](C)c1nc(CCCCN)sc1C(=O)N[C@@H](C)c1nc(C)sc1C(N)=O | > 100 µM | 30 µM (≈ 38.9 µg/mL) | > 150 µM | > 150 µM | > 150 µM | 130 µM (≈ 169 µg/mL) | > 150 µM

Row | Structure (SMILES) | MIC [1] | MIC [2] | MIC [3] | MIC [4] | MIC [5] | MIC [6] | HC50 at 1 h [7] | MBC [8] | MBC [9] | MBC [10] | MBC [11] | MBC [12] | MBC [13]
5 | CC[C@H](C)[C@H](NC(=O)CN)C(=O)NCC(=O)N[C@@H](C)C(=O)N[C@H](C(=O)N[C@@H](CC(C)C)C(=O)N[C@@H](CCCCN)C(=O)N[C@H](C(=O)N[C@@H](CC(C)C)C(=O)N[C@H](C(=O)N[C@H](C(=O)NCC(=O)N[C@@H](CC(C)C)C(=O)N1CCC[C@H]1C(=O)N[C@@H](C)C(=O)N[C@@H](CC(C)C)C(=O)N[C@H](C(=O)N[C@@H](CO)C(=O)N[C@@H](Cc1c[nH]c2ccccc12)C(=O)N[C@H](C(=O)N[C@@H](CCCCN)C(=O)N[C@@H](CCCNC(=N)N)C(=O)N[C@@H](CCCCN)C(=O)N[C@@H](CCCNC(=N)N)C(=O)N[C@@H](CCC(N)=O)C(=O)N[C@@H](CCC(N)=O)C(N)=O)[C@@H](C)CC)[C@@H](C)CC)[C@@H](C)O)[C@@H](C)O)C(C)C)C(C)C [MELITTIN] |  |  | 1.6 µM |  |  | 1.6 µM |  | 1.1 µM (≈ 3.13 µg/mL) | 1.2 µM (≈ 3.42 µg/mL) | 1.6 µM (≈ 4.55 µg/mL) | 4.7 µM (≈ 13.4 µg/mL) | 1.6 µM (≈ 4.55 µg/mL) | 3.1 µM (≈ 8.82 µg/mL)
